We go through 29 compounds from ChEMBL document CHEMBL1134108, “Expedited discovery of second generation NK-1 antagonists: identification of a nonbasic aryloxy substituent” (Bioorg Med Chem Lett, 2001).

The structures appear in SMILES notation. pIC50: −log10 of the molar value.

The target of series [1] is T1, Substance-P receptor (Homo sapiens, UniProt P25103). Put plainly: In vitro inhibition of binding of [125I]Bolton-Hunter SP to Tachykinin receptor 1 in human IM-9 cell line. It is filed as cell-based.
T1 sequence (P25103 whole entry): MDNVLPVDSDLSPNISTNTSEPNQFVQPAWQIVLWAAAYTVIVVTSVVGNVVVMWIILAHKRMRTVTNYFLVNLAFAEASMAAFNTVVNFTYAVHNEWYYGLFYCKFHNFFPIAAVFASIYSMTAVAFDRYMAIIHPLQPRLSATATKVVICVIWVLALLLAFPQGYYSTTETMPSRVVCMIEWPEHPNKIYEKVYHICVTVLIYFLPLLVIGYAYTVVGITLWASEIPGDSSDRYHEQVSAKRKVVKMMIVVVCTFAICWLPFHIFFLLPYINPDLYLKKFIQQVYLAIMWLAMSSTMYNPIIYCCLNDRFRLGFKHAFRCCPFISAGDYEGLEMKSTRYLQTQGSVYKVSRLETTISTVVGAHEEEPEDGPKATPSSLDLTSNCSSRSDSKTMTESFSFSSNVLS
In series [2] the target is T1, Substance-P receptor. Put plainly: In vitro inhibition of binding of [125I]Bolton-Hunter SP to Tachykinin receptor 1 in human IM-9 cell line at a concentration of 10 nM. It is filed as cell-based. The method, boiled down: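 Single-point screen at 10 nM test compound, run in triplicate, measuring displacement of [125I]Bolton-Hunter SP binding on human IM-9 cells expressing NK-1 receptors.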

Series [3] can be described thus: Bioavailability in dog. It is filed as ADME, organism-based, Canis lupus familiaris. Particulars: in vivo.
The species entered for series [4] is Canis familiaris. Put plainly: In vitro microsome stability tested in dog liver expressed as percent remaining […]. As to conditions: Canis lupus familiaris. It is filed as functional.

As for `COc1ccc(C(=O)CCC(=O)NC(Cc2c[nH]c3ccccc23)CN(Cc2ccccc2OC)C(C)=O)cc1` (configuration not stated), the pIC50 (in general, the IC50 on a negative log10 scale, so that one unit is a factor of ten) in series [1] is 8.48. Also, the inhibition (commonly the percentage by which the read-out fell short of the control) in series [2] is 63%. On the same counts, the results for `COc1ccccc1CN(CC(Cc1c[nH]c2ccccc12)NC(=O)COc1ccc(O)cc1)C(C)=O` (configuration not stated) are 8.49 and 59%. `CCOCC(=O)NC(Cc1c[nH]c2ccccc12)CN(Cc1ccccc1OC)C(C)=O` (configuration not stated): in series [2], the inhibition came out at 4%. Still for that read-out and setting: for `COc1ccccc1CN(CC(Cc1c[nH]c2ccccc12)NC(=O)COc1ccc(Cl)cc1)C(C)=O` (configuration not stated) the value was 19%. For the compound `COc1ccccc1CN(C[C@@H](Cc1c[nH]c2ccccc12)NC(=O)COc1ccc(-n2ccnc2)cc1)C(C)=O`, the bioavailability – broadly, dose-corrected exposure relative to a reference, in per cent – in series [3] came out at 14%. The compound also gave a pIC50 in series [1] of 9.32. Also, the Remaining in series [4] turned out to be 87%. On to `COc1ccccc1CN(C[C@@H](Cc1c[nH]c2ccccc12)NC(=O)CN1CCC(N2CCCCC2)CC1)C(C)=O` [LANEPITANT], for which, in series [3], the bioavailability was 9%. The compound `COc1ccccc1CN(CC(Cc1c[nH]c2ccccc12)NC(=O)COc1ccccc1OC)C(C)=O` (configuration not stated) gave a pIC50 in series [1] of 7.62. Further, in series [2], the inhibition was 42%.

On to `COc1ccccc1CN(CC(Cc1c[nH]c2ccccc12)NC(=O)COc1ccc(CO)cc1)C(C)=O` (configuration not stated), for which the pIC50 in series [1] was 9.09. Further, the inhibition in series [2] was found to be 87%. On the same counts, the results for `COc1ccc(OCC(=O)NC(Cc2c[nH]c3ccccc23)CN(Cc2ccccc2OC)C(C)=O)cc1` (configuration not stated) are 7.99 and 52%. The compound `COc1ccccc1CN(CC(Cc1c[nH]c2ccccc12)NC(=O)c1ccccc1Cl)C(C)=O` (configuration not stated) had an inhibition in series [2] of 0%. Still for that read-out and setting: then `COc1cccc(CC(=O)NC(Cc2c[nH]c3ccccc23)CN(Cc2ccccc2OC)C(C)=O)c1` (configuration not stated), with 22%.

In the case of `COc1ccccc1CN(CC(Cc1c[nH]c2ccccc12)NC(=O)COc1ccc(C(C)=O)cc1)C(C)=O` (configuration not stated), in series [1], the pIC50 was 8.46. Also, the inhibition in series [2] came to 68%. The compound `COc1ccccc1CN(CC(Cc1c[nH]c2ccccc12)NC(=O)Cc1ccc2c(c1)OCCO2)C(C)=O` (configuration not stated) gave a pIC50 in series [1] of 8.08. The inhibition in series [2] was 46%. On to `COc1ccccc1CN(C[C@@H](Cc1c[nH]c2ccccc12)NC(=O)COc1ccc(CO)cc1)C(C)=O`, for which the bioavailability in series [3] was 17%. In series [1], this compound had a pIC50 of 9.37. Also, the Remaining in series [4] amounted to 28%. The compound `CC(=O)N(Cc1ccccc1Cl)C[C@@H](Cc1c[nH]c2ccccc12)NC(=O)COc1ccc(-n2ccnc2)cc1` showed a bioavailability in series [3] of 36%. Besides, in series [4], the Remaining is 96%. The compound `COc1ccccc1CN(CC(Cc1c[nH]c2ccccc12)NC(=O)CCc1ccccc1)C(C)=O` (configuration not stated) registered an inhibition in series [2] of 20%. Consider `COc1ccccc1CC(=O)NC(Cc1c[nH]c2ccccc12)CN(Cc1ccccc1OC)C(C)=O` (configuration not stated), for which the inhibition in series [2] was determined as 23%. The compound `COc1ccccc1CN(C[C@@H](Cc1c[nH]c2ccccc12)NC(=O)CCC(=O)c1ccccc1)C(C)=O` gave a pIC50 in series [1] of 7.47. The compound also came in with an inhibition in series [2] of 20%.

The compound `COc1ccc(CC(=O)NC(Cc2c[nH]c3ccccc23)CN(Cc2ccccc2OC)C(C)=O)cc1` (configuration not stated) had a pIC50 in series [1] of 8.01. The same compound gave an inhibition in series [2] of 81%. With `COc1ccccc1CN(CC(Cc1c[nH]c2ccccc12)NC(=O)Cc1ccccc1)C(C)=O` (configuration not stated), the inhibition in series [2] amounted to 18%. Same read-out and setting: for `COc1ccc(C(=O)NC(Cc2c[nH]c3ccccc23)CN(Cc2ccccc2OC)C(C)=O)cc1` (configuration not stated) the value was 13%; for `COc1ccccc1CN(CC(Cc1c[nH]c2ccccc12)NC(=O)CCC(=O)c1ccc(Cl)cc1)C(C)=O` (configuration not stated), 49%; for `COc1ccccc1CN(CC(Cc1c[nH]c2ccccc12)NC(=O)Cc1ccccc1Cl)C(C)=O` (configuration not stated), 30%. In series [3], `COc1ccccc1CN(C[C@@H](Cc1c[nH]c2ccccc12)NC(=O)COc1ccc(-c2csnn2)cc1)C(C)=O` displayed a bioavailability of 47%. Besides, in series [1], the pIC50 is 9.01. The Remaining in series [4] amounted to 67%. For the compound `COc1ccccc1CN(CC(Cc1c[nH]c2ccccc12)NC(=O)Cc1ccc(O)cc1)C(C)=O` (configuration not stated), the inhibition in series [2] came to 25%. In series [1], `COc1ccccc1CN(CC(Cc1c[nH]c2ccccc12)NC(=O)CSc1ccccn1)C(C)=O` (configuration not stated) showed a pIC50 of 7.97. Further, the inhibition in series [2] is 41%.

In series [1], `COc1ccccc1CN(CC(Cc1c[nH]c2ccccc12)NC(=O)CCC(=O)c1ccc(F)cc1)C(C)=O` (configuration not stated) gave a pIC50 of 8.22. In addition, the inhibition in series [2] came to 66%. On to `COc1ccccc1CN(CC(Cc1c[nH]c2ccccc12)NC(=O)c1ccccc1)C(C)=O` (configuration not stated), for which the inhibition in series [2] was determined as 0%. Same read-out and setting: for `COc1cccc(OCC(=O)NC(Cc2c[nH]c3ccccc23)CN(Cc2ccccc2OC)C(C)=O)c1` (configuration not stated) the value was 3%.
